Experiments:
[1] = tested on: eight cell lines representing different cancer types; assay: Drug response viability assay; type: cell-based; conditions: 48 h
[2] = tested on: HT29 colon cancer cell line xenografts; assay: HT29 colon cancer cell line xenograft treated with alvespimycin; type: in vivo, BALB/c nude mice; conditions: alvespimycin 50 mg/kg intraperitoneally daily, N = 9
In short: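 Female BALB/c nude mice, 4–6 weeks old, received 5×10^6 HT29 cells in 100 μL PBS subcutaneously in the dorsal flank. On day 0 they were randomised to vehicle (2% DMSO in PBS) or test compound at 50 mg/kg i.p. daily, N = 9 per group, and sacrificed 7 days later. Tumours were measured by caliper every 1–3 days; volume = (width)2 × length × 0.52; mean ± sd.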

UCEC tumors = conditions: cited from earlier work
[3] = tested on: T cells of HLA-A*02 healthy donors; assay: IFN-γ ELISpot assay; type: cell-based, human
[4] = CD8+ T cell cultures of donor US1 with HLA-A*02:11, peptide 12.5 μg/mL, about 16 hrs (BCM)
[5] = donor CN1 with HLA-A*02:01, peptide 10 μg/mL, 20h co-culture (Fudan)

For `CO[C@H]1/C=C\C=C(/C)C(=O)NC2=CC(=O)C(NCCN(C)C)=C(C[C@@H](C)C[C@H](OC)[C@H](O)[C@@H](C)/C=C(\C)[C@@H]1OC(N)=O)C2=O` [alvespimycin], which IC50 [1] is on record?
The IC50 was under 1000 nM.

What about the tumor regression [2] of the same molecule?
Its tumor regression is “began to induce tumor regression after seven days of treatment”.

For `COc1cccc2c1C(=O)c1c(O)c3c(c(O)c1C2=O)C[C@@](O)(C(=O)CO)C[C@@H]3O[C@H]1C[C@H](N)[C@H](O)[C@H](C)O1` [doxorubicin], which overall response rate (UCEC tumors; unselected UCEC patients) is on record?
Its overall response rate is 16%.

Which clinical activity (UCEC tumors; UCEC tumors among unselected patients) does the source give for `O=C1c2c(O)ccc(O)c2C(=O)c2c(NCCNCCO)ccc(NCCNCCO)c21` [mitoxantrone] here?
Its clinical activity is “lack clinical activity”.

For `C=CCNC1=C2C[C@@H](C)C[C@H](OC)[C@H](O)[C@@H](C)/C=C(\C)[C@H](OC(N)=O)[C@@H](OC)/C=C\C=C(/C)C(=O)NC(=CC1=O)C2=O` [tanespimycin], which IC50 [1] is on record?
The IC50 was under 1000 nM.

Which “T cell reactivity, IFN-γ ELISpot” value [3, 4] does the source give for CILESLFRAV [PEP4] here?
Its value is “strong reactivity”.

With FSYAWPFYNPV [PEP28] as the molecule, how does the “T cell reactivity, IFN-γ ELISpot” value [3, 5] read?
Its value is “strong reactivity”.

Which “T cell reactivity, IFN-γ ELISpot” value [3, 4] does the source give for MMGLYDGMEHL [PEP17] here?
The value was “strong reactivity”.

Which “T cell reactivity, IFN-γ ELISpot” value [3, 5] does the source give for YLVERQLQEI [PEP40] here?
The value was “strong reactivity”.
